Source: ChEMBL document CHEMBL1153349, “3-Hydroxy-4-oxo-4H-pyrido[1,2-a]pyrimidine-2-carboxylates--a new class of HIV-1 integrase inhibitors” (Bioorg Med Chem Lett, 2009)

How the values were obtained:
[1] = test system: Human immunodeficiency virus 1; assay: Antiviral activity against HIV1 3B infected in human MT4 cells after 3 days by ELISA in presence of 50% normal human serum; assay type: functional; conditions: Human immunodeficiency virus 1, 3B, MT4, 72 h; read-out: CIC95
Summary of the method: (§1)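 HIV-1 infection spread was measured in cell culture (spread assay) under low-serum (10% fetal bovine serum) or high-serum (50% normal human serum) conditions.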

MT4 = assay: Cytotoxicity against human MT4 cells assessed as morphological changes up to 50 uM after 4 days; assay type: cell-based; conditions: mt4, 96 h
[2] = test system: Human immunodeficiency virus 1; assay: Antiviral activity against HIV1 3B infected in human MT4 cells after 3 days by ELISA in presence of 10% fetal bovine serum; assay type: functional; conditions: Human immunodeficiency virus 1, 3B, MT4, 72 h; read-out: CIC95; summary of the method: as §1
[3] = molecular target: Human immunodeficiency virus type 1 integrase (Human immunodeficiency virus 1, UniProt Q7ZJM1); assay: Inhibition of HIV1 recombinant integrase strand transfer activity
Sequence of Human immunodeficiency virus type 1 integrase (Q7ZJM1 whole entry): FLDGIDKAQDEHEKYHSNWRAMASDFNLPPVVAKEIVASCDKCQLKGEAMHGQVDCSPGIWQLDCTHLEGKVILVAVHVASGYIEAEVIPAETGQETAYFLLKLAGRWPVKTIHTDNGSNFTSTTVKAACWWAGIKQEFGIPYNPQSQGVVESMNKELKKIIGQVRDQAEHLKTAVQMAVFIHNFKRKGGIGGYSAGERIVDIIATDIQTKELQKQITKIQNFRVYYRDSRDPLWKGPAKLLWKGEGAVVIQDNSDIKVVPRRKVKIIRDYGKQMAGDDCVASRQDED

[4] = Half life in rat plasma at 3 mg/kg, iv and po; assay type: ADME, organism-based; design: dose 3 mg/kg, route oral
Summary of the method: (§2)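 Rats were dosed at 3 mg/kg both intravenously and orally, and the plasma PK profile was obtained. Parameters were AUC, plasma half-life and oral bioavailability (F%). Plasma clearance was taken from the IV dose.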

Rattus norvegicus = assay: AUC in rat plasma at 3 mg/kg, iv and po; assay type: ADME, organism-based; design: dose 3 mg/kg, route oral; conditions: in vivo; summary of the method: as §2
[5] = Plasma clearance in rat at 3 mg/kg, iv; assay type: ADME, organism-based; design: dose 3 mg/kg, route intravenous; summary of the method: as §2
[6] = Oral bioavailability in rat at 3 mg/kg; assay type: ADME, organism-based; conditions: in vivo; summary of the method: as §2

IC50 [3] [nM] | half-life [4] [h] | AUC (Rattus norvegicus) [µM·h] | clearance [5] [mL/min/kg] | bioavailability [6] [%] | SMILES | IC95 [1] [nM] | Activity (MT4) | IC95 [2] [nM]
21 | – | – | – | – | CCN(C(=O)C(=O)N1CCCC1)c1cccn2c(=O)c(O)c(C(=O)NCc3ccc(F)cc3)nc12 | 1000 | Non-toxic | 31
170 | – | – | – | – | O=C(NCc1ccc(F)cc1)c1nc2c(CN3CCOCC3)cccn2c(=O)c1O | – | – | –
185 | – | – | – | – | CC(=O)N1CCN(Cc2cccn3c(=O)c(O)c(C(=O)NCc4ccc(F)cc4)nc23)CC1 | – | – | –
19 | – | – | – | – | CCN(CC)C(=O)C(=O)N(CC)c1cccn2c(=O)c(O)c(C(=O)NCc3ccc(F)cc3)nc12 | 125 | Non-toxic | 62
21 | – | – | – | – | CCN(C(=O)C(=O)N1CCN(C)CC1)c1cccn2c(=O)c(O)c(C(=O)NCc3ccc(F)cc3)nc12 | 500 | Non-toxic | 125
23 | – | – | – | – | CCN(C(=O)CN1CCOCC1)c1cccn2c(=O)c(O)c(C(=O)NCc3ccc(F)cc3)nc12 | > 1000 | Non-toxic | > 1000
70 | – | – | – | – | CN(C)c1cccn2c(=O)c(O)c(C(=O)NCc3ccc(F)cc3)nc12 | – | – | –
18 | – | – | – | – | CCCN(C(=O)C(=O)N(C)C)c1cccn2c(=O)c(O)c(C(=O)NCc3ccc(F)cc3)nc12 | 500 | Non-toxic | 31
185 | – | – | – | – | CCN(C(=O)CN(C)C)c1cccn2c(=O)c(O)c(C(=O)NCc3ccc(F)cc3)nc12 | > 1000 | Non-toxic | > 1000
50 | – | – | – | – | CCN(C(=O)c1nnc(C)o1)c1cccn2c(=O)c(O)c(C(=O)NCc3ccc(F)cc3)nc12 | > 1000 | Non-toxic | 500
21 | – | – | – | – | CCN(C(=O)c1cscn1)c1cccn2c(=O)c(O)c(C(=O)NCc3ccc(F)cc3)nc12 | > 1000 | Non-toxic | 250
36 | 4.5 | 2.9 | 24 | 40 | CCN(C(=O)C(=O)N(C)C)c1cccn2c(=O)c(O)c(C(=O)NCc3ccc(F)cc3)nc12 | 250 | Non-toxic | 62
25 | – | – | – | – | CCN(C(=O)C(=O)N1CCOCC1)c1cccn2c(=O)c(O)c(C(=O)NCc3ccc(F)cc3)nc12 | 250 | Non-toxic | 31
18 | – | – | – | – | CCN(C(=O)c1ccno1)c1cccn2c(=O)c(O)c(C(=O)NCc3ccc(F)cc3)nc12 | > 1000 | Non-toxic | 500

Further lines, the compound ahead of its results:

SMILES | IC50 [3] [nM] | half-life [4] [h] | AUC (Rattus norvegicus) [µM·h] | clearance [5] [mL/min/kg] | bioavailability [6] [%] | IC95 [1] [nM] | Activity (MT4) | IC95 [2] [nM]
CCN(C(=O)c1ccncc1)c1cccn2c(=O)c(O)c(C(=O)NCc3ccc(F)cc3)nc12 | 50 | – | – | – | – | > 1000 | Non-toxic | > 1000
CCN(C(=O)c1ccccn1)c1cccn2c(=O)c(O)c(C(=O)NCc3ccc(F)cc3)nc12 | 21 | – | – | – | – | 1000 | Non-toxic | 250
O=C(NCc1cccn2c(=O)c(O)c(C(=O)NCc3ccc(F)cc3)nc12)c1ccccc1 | 24 | – | – | – | – | – | – | –
CN(C)C(=O)C(=O)N(C)c1cccn2c(=O)c(O)c(C(=O)NCc3ccc(F)cc3)nc12 | 26 | – | – | – | – | 500 | Non-toxic | 125
CNc1cccn2c(=O)c(O)c(C(=O)NCc3ccc(F)cc3)nc12 | 130 | – | – | – | – | – | – | –
O=C(Nc1cccn2c(=O)c(O)c(C(=O)NCc3ccc(F)cc3)nc12)c1ccccc1 | 18 | – | – | – | – | – | – | –
CCNc1cccn2c(=O)c(O)c(C(=O)NCc3ccc(F)cc3)nc12 | 36 | – | – | – | – | > 1000 | Non-toxic | 1250
CC(C)N(C(=O)C(=O)N(C)C)c1cccn2c(=O)c(O)c(C(=O)NCc3ccc(F)cc3)nc12 | 21 | – | – | – | – | > 1000 | Non-toxic | 62
O=C(NCc1ccc(F)cc1)c1nc2ccccn2c(=O)c1O | 22 | – | – | – | – | – | – | –
Cc1cccn2c(=O)c(O)c(C(=O)NCc3ccc(F)cc3)nc12 | 9 | – | – | – | – | – | – | –
